Screens as filed in PubChem BioAssay.
M4 PAM = CHRM4 positive allosteric modulation; activation, % at 3 µM; 360,000 tested, 0.4% active; CHO-K1 hM4/Gqi5, Fluo-8 calcium fluorescence, ACh EC20; 0% = ACh EC20, 100% = maximal ACh;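 active = activation above its plate's cutoff, the mean activation of sample wells plus 3 SD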
CHRM5 agonist = agonists of human muscarinic M5 receptor (CHRM5); CHO-K1 hM5 cells, Fluo-8 calcium fluorescence; 0% DMSO wells, 100% maximal acetylcholine response; P08912; AID 624037; 360,000 tested, 0.19% active; activation, % at 3 µM;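 active = activation above the run's mean over test compounds plus 3 SD, cut at about 23% in these data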;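 also: signal is peak over basal fluorescence ratio across the kinetic read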
Target sequence (P08912 whole entry, looked up): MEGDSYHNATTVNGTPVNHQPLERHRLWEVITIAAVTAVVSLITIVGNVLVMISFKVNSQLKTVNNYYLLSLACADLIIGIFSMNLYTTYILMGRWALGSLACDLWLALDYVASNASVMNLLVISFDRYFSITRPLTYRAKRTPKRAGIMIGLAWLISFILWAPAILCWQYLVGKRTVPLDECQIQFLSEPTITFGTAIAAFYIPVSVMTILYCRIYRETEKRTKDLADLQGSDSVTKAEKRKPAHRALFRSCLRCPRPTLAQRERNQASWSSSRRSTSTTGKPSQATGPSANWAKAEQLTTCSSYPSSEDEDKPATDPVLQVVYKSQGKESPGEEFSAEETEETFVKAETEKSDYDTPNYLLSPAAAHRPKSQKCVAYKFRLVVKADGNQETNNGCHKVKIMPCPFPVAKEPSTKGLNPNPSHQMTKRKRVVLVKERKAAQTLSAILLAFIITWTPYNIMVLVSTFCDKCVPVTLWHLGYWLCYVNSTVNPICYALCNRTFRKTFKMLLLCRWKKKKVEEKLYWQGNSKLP
CHRM4 agonist = CHRM4 agonism in calcium assay; CHO-K1 hM4/Gqi5, Fluo-8 calcium fluorescence; vehicle 0%, full acetylcholine response 100%; activation, % at 3 µM; 360,000 tested, 0.14% active; AID 624127;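 active = activation above the run mean over all test wells plus 3 SD, cut at about 32% in these data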;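 also: peak over basal fluorescence ratio per well then scaled between controls; 0% = DMSO wells and 100% = acetylcholine at EC100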
CHRM4 antagonist = CHRM4 antagonism in calcium assay; P08173; 360,000 tested, 0.73% active; CHO-hM4 cells, ACh EC80, Fluo-8 calcium fluorescence; inhibition, % at 3 µM; AID 624125;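 active = inhibition above its plate's cutoff, the mean inhibition of sample wells plus 3 SD, cut at about 27% in these data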;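 also: 0% = acetylcholine EC80 with DMSO and 100% = DMSO without agonist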
CHRM5 PAM = positive allosteric modulators of human muscarinic M5 receptor; 360,000 tested, 0.3% active; P08912; AID 624038; CHO-K1 hM5, Fluo-8 calcium, ACh EC20 PAM; 0% = ACh EC20, 100% = ACh EC100; activation, % at 3 µM;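 active = activation above the run cutoff, the mean activation of all test compounds plus 3 SD, cut at about 18% in these data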
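system = human M5 receptor in CHO-K1 cells | reagent = EC20 acetylcholine as agonist stimulus | compound dosing = single-point, 3 µM nominal | incubation = Fluo-8 loading 80 min at 37 °C plus 30 min room temperature | detection = Fluo-8 calcium dye fluorescence, kinetic read | benchmarks = low control EC20 acetylcholine (0%), high control EC100 acetylcholine (100%)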
CHRM5 antagonist = antagonists of human muscarinic M5 receptor (CHRM5); 360,000 tested, 0.59% active; inhibition, % at 3 µM; AID 624040; CHO-hM5 cells, Fluo-8 calcium fluorescence, ACh EC80;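 active = inhibition above a per-plate cutoff, the mean of that plate's test compounds plus 3 SD, cut at about 27% in these data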;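 also: 0% = acetylcholine EC80 with DMSO and 100% = DMSO without agonist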
An asterisk follows results filed as active. An excerpt weighted towards active compounds, which were near 1.9% of everything screened.

SMILES | M4 PAM | CHRM5 agonist | CHRM4 agonist | CHRM4 antagonist | CHRM5 PAM | CHRM5 antagonist
OC(CCN1CCCCC1)(c1ccccc1)c1ccccc1 | -18.3 | -1.3 | 1.2 | 100.3* | -18.3 | 98.7*
CCOc1ccc(C(=O)Nc2cc(-c3nc4ccccc4[nH]3)ccc2Cl)cc1[N+](=O)[O-] | -7.5 | 3.5 | 11.6 | 14.7 | -14.8 | 38.5*
O=C(CCN1CCN2CCCC2C1)N1c2ccccc2Sc2ccc(Cl)cc21 (stereo unspecified) | -18.0 | -6.9 | 1.3 | 16.1 | -10.0 | 10.6
C#CCNC(=O)C[C@@H]1C[C@@]2(C(=O)OC)CCCCC=C2N(Cc2ccco2)C1=O | 6.4 | 7.1 | 0.8 | -1.8 | 14.3 | -17.2
CCCN(CC(=O)Nc1ccc(F)c(F)c1F)C(=O)C1CC(=O)N(Cc2ccccc2)C1 (stereo unspecified) | 20.9* | -2.2 | 2.8 | -12.4 | 0.3 | 6.2
c1ccc(Nc2nc(N3CCNCC3)nc(N3CCOCC3)n2)cc1 | 5.5 | -0.7 | 1.0 | -8.8 | -5.6 | 4.7
O=S1(=O)C=C[C@@H](COCc2ccccc2)N1Cc1ccc(Br)cc1 | 1.9 | -0.1 | 2.4 | -4.1 | 0.8 | 0.2
CCCCOc1ccc(Br)cc1/C(C)=N/NC1=NCCN1 | -23.5 | -5.3 | 3.4 | 34.8* | -17.7 | 16.6
CC1CN=C(NC2CCCCC2C)S1 (stereo unspecified) | -9.1 | -4.8 | 0.4 | 27.2* | 3.1 | 0.6
O=C(Nc1ccc(Cl)cc1)[C@@H]1[C@@H]2C(=O)N(c3ccc4ccccc4c3)C(=O)[C@@H]2[C@H]2C=CC=NN21 | 2.9 | -1.1 | -0.5 | -7.8 | 32.1* | 19.9
CC(Oc1ccc(F)cc1)c1ccnc2nc(/N=C/N(C)C)nn12 (stereo unspecified) | 2.6 | -1.9 | 0.5 | -2.6 | -4.2 | -3.4
CCOC(=O)c1ccc(CNCc2ccccc2)cc1 | -15.3 | -7.2 | 0.9 | 39.6* | -11.8 | 4.8
Cc1ccc(NS(=O)(=O)c2c(C)[nH]c(C)c2C(=O)N2CCCC2)cc1Cl | 9.4 | 7.0 | 3.6 | -1.8 | 32.2* | 8.3
CCOc1ccc2[nH]c(=O)c(CN(Cc3ccc(C)cc3)C(=O)N3CCCC3)cc2c1 | -7.7 | -2.5 | 0.4 | -4.9 | -10.6 | 31.6*
Cc1cc2cc(CNC(=O)c3ccc(S(=O)(=O)N4CCCCC4)cc3)ccc2n1C | -7.4 | 2.0 | 6.5 | 15.9 | -7.6 | -0.2
Cc1ccc(N2CN(CCc3ccccc3)CNC2=S)cc1 | 14.4* | 1.0 | 0.2 | -7.2 | 16.5 | -1.7
O=[N+]([O-])c1cccc(-c2nnc(C3CC3)o2)c1 | 15.8 | 10.6 | 0.4 | -12.4 | 35.9* | 15.4
CC(C)C[C@H](NC(=O)OC(C)(C)C)c1nnc(SCc2ccccc2)o1 | -3.4 | -5.0 | -3.5 | -1.0 | -0.3 | 0.5
c1cc(-c2cc3nc(NC4CCCCC4)ccn3n2)ccc1OCCN1CCOCC1 | -8.4 | 4.9 | 25.8 | -3.0 | -13.0 | 6.0
COc1ccc(/C=C2\SC(=S)N(CCCC(=O)N3CCN(C)CC3)C2=O)cc1 | -3.3 | 6.1 | 10.2 | -8.9 | 33.1* | 10.8
CCOC(=O)C(C)c1nn(C)c(=O)c2ccccc12 (stereo unspecified) | -5.6 | -10.4 | 5.1 | 3.5 | -18.5 | 6.8
O=C1[C@H]2[C@@H](c3ccc(C(F)(F)F)cc3)N[C@]3(CCCN(Cc4ccc(C(F)(F)F)cc4)C3=O)[C@H]2C(=O)N1Cc1ccccc1 | -0.4 | -1.4 | 2.8 | -22.6 | -3.0 | 4.8
CC(=O)NC(Cc1c[nH]c2ccccc12)C(=O)OCC(=O)N1CCCCCC1 (stereo unspecified) | 4.7 | -2.8 | 0.2 | -1.1 | 6.9 | 6.3
C=CCn1c(SCC(=O)NCc2ccccc2)nnc1C1CCCCC1 | 0.4 | -2.2 | 2.3 | -15.9 | 24.7* | -5.8
CC(C)C[C@H]1CNC(=S)N1CC1CCN(CC2CCCC2)CC1 | -5.8 | -3.0 | 0.5 | -7.1 | -14.7 | -3.1
SMILES | M4 PAM | CHRM5 agonist | CHRM4 agonist | CHRM4 antagonist | CHRM5 PAM | CHRM5 antagonist
Cn1cc(CNC(=O)C2CCC(=O)N(Cc3ccccc3F)C2)cn1 (stereo unspecified) | 20.4* | -3.7 | 0.1 | -11.4 | 8.5 | -8.7
CCCN(CC1CC1)c1cc2c(c3c1ccn3C)C1CCC2O1 (stereo unspecified) | -3.5 | -1.4 | -2.2 | 0.9 | 4.8 | -2.3
COc1ccccc1OCc1nnc(SCC(=O)Nc2ccc(N3CCOCC3)cc2)n1C | -0.7 | -0.7 | 2.1 | 2.4 | 6.2 | -1.2
CCCCOc1ccc(C(=O)Nc2cccc(C)n2)cc1 | 6.2 | 0.0 | 8.5 | 93.8* | -4.2 | -0.8
C[C@@H]1CN([C@@H](C)CO)C(=O)c2cc(NC(=O)CCC(F)(F)F)ccc2O[C@H]1CN(C)S(=O)(=O)c1ccc(Cl)cc1 | 1.5 | 3.7 | 0.1 | 5.2 | -0.7 | -3.3
Cc1ccc(C(=O)N2CCN(c3ccc(NC(=S)NC(=O)Cc4ccccc4)cc3)CC2)cc1 | -9.3 | -0.6 | 4.4 | 13.5 | -19.3 | 29.1*
O=C(O)/C=C/c1ccc([N+](=O)[O-])o1 | 2.0 | 2.0 | 1.8 | -0.8 | 1.6 | -3.4
CCCOc1ccc(C(=O)N2CCCC2C(=O)O)cc1 (stereo unspecified) | 19.5* | 2.2 | 2.9 | -6.0 | -1.8 | -3.1
Cn1c(=O)oc2cc(S(=O)(=O)N3CCN(c4ccccc4F)CC3)ccc21 | 6.8 | -3.1 | 0.8 | -16.9 | -6.1 | 8.1
O=C(COC(=O)/C=C/c1ccc(S(=O)(=O)N2CCOCC2)cc1)NCc1ccccc1 | 3.9 | 3.4 | 5.1 | 22.8 | 4.9 | 5.0
CC(NCc1ccc(S(N)(=O)=O)cc1)C(=O)NCc1ccccc1 (stereo unspecified) | -0.4 | -1.0 | -0.2 | 7.9 | 3.6 | 5.8
CCCN=C1N(CC)C[C@@H]2[C@@H]3C(=O)N(C)C(=O)[C@@H]3[C@](CC)(C(=O)OC)N12 | -5.0 | 1.0 | 1.0 | 7.2 | -0.4 | 1.6
COc1ccccc1NC(=O)c1cc2c(=O)n(C)c3ccccc3c2n1C | -22.4 | -3.1 | 9.6 | 53.7* | -17.4 | 14.9
Cn1c2ccccc2c(=O)c2ccc(C#CC3(O)CCCCC3)cc21 | -15.9 | -1.3 | 37.3* | 10.3 | -41.1 | 16.8
CC(=O)c1ccccn1 | 0.8 | 2.0 | 0.7 | -9.6 | 0.5 | 2.5
Cc1ccccc1CN1CCN(CC2CC2)CC1CCO (stereo unspecified) | 1.2 | -15.9 | 0.7 | -0.8 | -4.7 | -14.5
COCCCNc1nc2ccccc2nc1NS(=O)(=O)c1cccc(Cl)c1 | -0.4 | -2.4 | 0.9 | -6.6 | 4.9 | -8.5
C[C@H]1CN([C@@H](C)CO)S(=O)(=O)c2ccc(Br)cc2O[C@@H]1CN(C)S(=O)(=O)c1ccccc1F | 12.1 | 1.7 | 1.7 | -16.3 | -4.2 | 1.0
CC(C)(C)n1nnnc1C(c1ccccc1)N1CCN(c2ccccn2)CC1 (stereo unspecified) | -0.8 | -6.2 | 0.8 | 3.3 | -3.9 | -0.9
Cc1ccc(NS(=O)(=O)c2c(C)[nH]c(C)c2C(=O)N2CCCCC2)cc1C | 9.8 | -5.5 | 2.0 | -13.5 | -3.7 | 6.1
Cc1ccc(C(=O)Nc2nnc(-c3ccco3)o2)cc1 | 17.2 | 2.0 | 2.5 | 1.9 | 21.6* | 13.6
Cc1ccc(C(=O)Nc2c(-c3ccc(Cl)cc3)[nH][nH]c2=O)cc1 | 6.2 | -2.1 | 0.6 | -6.7 | -4.3 | 9.8
